PLCb3 inh: human PLC-beta3 inhibitors, primary screen, biochemical, fluorescence. actives 0.18% (n = 370,000). Purified PLC-beta3, fluorogenic substrate. 1-phosphatidylinositol 4,5-bisphosphate phosphodiesterase beta-3 (Homo sapiens), Q01970. inhibition, % at 12.2 µM; in the data active means inhibition above about 11%;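 further: 0% = median of compound wells on plate and 100% = full blocker control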
ADAM10 inh: human ADAM10 inhibitors, primary screen, biochemical, QFRET, HTS; Disintegrin and metalloproteinase domain-containing protein 10 (Homo sapiens), O14672; recombinant ADAM10, EDANS/DABCYL FRET peptide cleavage, 3 h; inhibition, % at 7 µM; actives 0.62% (n = 370,000);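 active means inhibition above a per-campaign cutoff equal to the mean of compounds falling between control-based bounds plus 3 SD, cut at about 20% in these data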;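 further: 0% = DMSO wells while the 100% control is not disclosed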
PLC-gamma1 inh: PLC-gamma1 enzyme inhibitors, primary screen, biochemical, fluorescence, purified enzyme. inhibition, % at 12.2 µM. fluorogenic substrate. actives 0.84% (n = 370,000). AID 720700, 2013. 1-phosphatidylinositol 4,5-bisphosphate phosphodiesterase gamma-1 (Homo sapiens), P19174
Tn7 DDE FP: inhibitors of Tn7 peptide binding to fibrin DD(E), primary screen, biochemical, fluorescence polarization, human fibrin, Tn7 probe; AID 720508, 2013; actives 0.13% (n = 370,000); inhibition, % at 8.3 µM; FP displacement of FITC-Tn7 peptide from fibrin DD(E); 0% = median of compound wells per plate;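 active means inhibition above the mean of compounds falling within the control limits plus 3 SD of them, cut at about 14% in these data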;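 further: 0% = plate median of compound wells and 100% = 10 µM Aha-Tn7 peptide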
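Assay system: Human fibrin DD(E) protein | Medium: Tris buffer with calcium and detergent, pH 7.8 | Reagent: 0.1 µM fluorescent Tn7 | Compound dosing: Single point at 8.3 µM | Times: 10 min preincubation, 3 h with tracer, room temperature | Detection: Fluorescence polarization of the labelled Tn7 tracer | Controls: Aha-Tn7 high control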
ADAM17 inh: ADAM17 inhibitors, primary screen, biochemical, QFRET. Disintegrin and metalloproteinase domain-containing protein 17 (Homo sapiens), P78536. recombinant ADAM17, EDANS/DABCYL FRET peptide cleavage. inhibition, % at 6.95 µM. actives 0.83% (n = 370,000). AID 720648, 2013;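 active means inhibition above the mean of compounds lying between control limits plus 3 SD, set per campaign, cut at about 8.5% in these data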;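 further: 0% = DMSO-only wells as the low control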
DDE Tn6 FP inh: inhibitors of Tn6 peptide binding to fibrin DD(E), primary screen, biochemical, fluorescence polarization, human fibrin, Tn6 probe | Fibrin DD(E) TRITC-Tn6 fluorescence polarization displacement | AID 720509, 2013 | actives 0.21% (n = 370,000) | Fibrinogen beta chain (Homo sapiens), P02675 | inhibition, % at 8.3 µM;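 active means inhibition above a per-campaign cutoff: mean of compounds within control limits plus 3 SD, cut at about 15% in these data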;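 further: 0% = median of all compound wells on the plate and 100% = blocking peptide control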
PLCgamma1 ctr: PLC-gamma1 enzyme inhibitors, counter-screen for PLC-beta3 inhibitor project, biochemical, fluorescence; shares compounds with PLC-gamma1 inh; purified PLC-gamma1, fluorogenic substrate; actives 3.1% (n = 3,300); inhibition, % at 12.3 µM; AID 743258, 2014
PLCb3 confirm: PLC-beta3 inhibitor confirmation, biochemical, fluorescence, purified enzyme. shares compounds with PLC-gamma1 inh. fluorogenic substrate fluorescence. inhibition, % at 12.3 µM. actives 1% (n = 3,300). AID 743261, 2014; in the data active means inhibition above about 11%
* hit, by the source's call; · = no result given. In the library only some 2.3% were active in any assay of this set; here they are far more common. Unless noted, no stated cut-off is given here; in the data, active means inhibition above about 9.5%; inactive means the rest.

SMILES | PLCb3 inh | ADAM10 inh | PLC-gamma1 inh | Tn7 DDE FP | ADAM17 inh | DDE Tn6 FP inh | PLCgamma1 ctr | PLCb3 confirm
COc1ccc(CCNC(=O)Nc2ccc3c(c2)[C@@]2(CC(=O)N(CC(C)C)C2c2ccccc2)C(=O)N3C)cc1OC (some centres undefined) | 0 | -1 | -1 | 6 | -5 | 1 | · | ·
CCCCNC(=O)C[C@@H]1C[C@@]2(C(=O)OC)CCCCC=C2N(Cc2cccc3ccccc23)C1=O | -2 | -16 | 11* | 5 | -2 | -12 | -1 | 4
COc1ccc(S(=O)(=O)N2CCC(c3nc4ccccc4o3)CC2)c(OC)c1 | 4 | 2 | 6 | 7 | 4 | -4 | · | ·
CC(C)(C)OC(=O)NCCCC[C@H](NC(=O)c1[nH]cnc1C(=O)N[C@@H](Cc1ccccc1)C(=O)OCc1ccccc1)C(=O)OC(C)(C)C | 10 | 19 | 10.0* | -2 | 5 | -9 | -4 | -7
O=C(Nc1ccc(Cl)c([N+](=O)[O-])c1)c1ccncc1 | 3 | -10 | 11* | 10 | 1 | 3 | -7 | 1
COc1ccc(CNS(=O)(=O)c2ccc(S(=O)(=O)N3CCCCC3)cc2)cc1 | 5 | 7 | 11* | -2 | 5 | 1 | -4 | -1
C[C@H](NC(=O)c1nc[nH]c1C(=O)N[C@H](C)c1ccccc1)C(=O)OC(C)(C)C | 5 | 10 | 1 | -1 | 4 | 1 | · | ·
Cc1ccc(C(C(=O)NC2CCCCC2)N(CC2CCCO2)C(=O)CNC(=O)c2ccco2)cc1 (centres undefined) | 4 | 4 | 10.0* | 0 | 5 | -2 | -4 | -4
c1ccc(Cn2c(SC3CCCCC3)nnc2-c2cccnc2)cc1 | -1 | 1 | 0 | -5 | -3 | 6 | · | ·
O=C(CNC(=O)c1cncc(Br)c1)Nc1ccc(F)c(F)c1F | -1 | 0 | 3 | 5 | 0 | 0 | · | ·
CCN1CCN(c2nc(N)c([N+](=O)[O-])c(Nc3ccc(C)cc3)n2)CC1 | 8 | 8 | 13* | -3 | 0 | 0 | -6 | 5
Cn1c(N/N=C/c2cccs2)cc(=O)n(C)c1=O | -14 | -91 | -10 | 5 | -31 | 0 | · | ·
COC(=O)[C@@]12C[C@@H](CC(=O)NCc3ccccc3)C(=O)N(Cc3ccc4c(c3)OCO4)C1=CCC(C)(C)C2 | -1 | 11 | 1 | -3 | 4 | -3 | · | ·
COc1cc(N)c(Cl)cc1C(=O)NC1CCN(CCCOc2ccc(F)cc2)CC1OC (centres undefined) | 4 | 12 | 11* | -3 | 3 | 9 | -4 | -1
O=C(NC1CCCCN(Cc2ccc(OC(F)(F)F)cc2)C1=O)c1cccc(F)c1 (centres undefined) | -2 | 1 | -2 | 3 | -1 | 1 | · | ·
CCCCCCCCN1CCS(=O)(=O)N(Cc2ccc(C)cc2)C(C(=O)OC)C1 (centres undefined) | -1 | 1 | -3 | 5 | 2 | 1 | · | ·
COc1ccc(C(=O)C2CCCN(C(=O)CSC)C2)cc1OC (centres undefined) | 8 | 1 | 14* | -3 | 1 | 2 | -3 | 0
O=C(Nc1cccc(C(F)(F)F)c1)O[C@@H]1CC[C@@]23CCCN2C(=O)CCC[C@H]3C1 | 5 | 8 | 2 | -10 | 3 | 11 | · | ·
Clc1ccc(CNCC2CCCO2)c(Cl)c1 (centres undefined) | -1 | 11 | 10* | -6 | 4 | -2 | 0 | 2
O=C(Nc1nn[nH]n1)C12CC3CC(CC(C3)C1)C2 | 3 | 5 | 10* | -6 | 4 | -4 | -4 | 1
COC(=O)[C@]12C[C@H](CC(=O)NCc3cccs3)C(=O)N(CCc3ccc(OC)c(OC)c3)C1=C[C@H](C1CCCC1)O[C@@H]2C | -3 | 8 | 0 | -2 | 6 | 9 | · | ·
Nc1cc(=O)n(Cc2ccccc2)c(N)c1C(=O)NCc1ccccc1 | 0 | -15 | 1 | 5 | -6 | -2 | · | ·
CS(=O)(=O)N1CCC[C@]2(CC[C@@H](CCC#N)O2)C1 | 2 | -2 | -1 | -2 | 0 | 5 | · | ·
CC1(C(=O)NS(=O)(=O)c2cccc(F)c2)CCN1C(=O)Cc1ccc(-c2ccccc2)cc1 (centres undefined) | -6 | -13 | -3 | 4 | 0 | 5 | · | ·
Nc1nc(Sc2ccc([N+](=O)[O-])cc2[N+](=O)[O-])n[nH]1 | -1 | 5 | 9.5* | 5 | -1 | -1 | 4 | 3
SMILES | PLCb3 inh | ADAM10 inh | PLC-gamma1 inh | Tn7 DDE FP | ADAM17 inh | DDE Tn6 FP inh | PLCgamma1 ctr | PLCb3 confirm
CCCCCn1c(C(C)NC(=O)CCC)nc2ccccc21 (centres undefined) | 14* | 8 | 7 | 1 | -1 | -1 | -6 | -1
CCC(C)NC(=O)C1CCN(S(=O)(=O)c2ccc3c(c2)CC(C)N3C(C)=O)CC1 (centres undefined) | 5 | 4 | 0 | 1 | 1 | 4 | · | ·
CCC[C@H]1[C@@H](NC(=O)c2cccc(C(F)(F)F)c2)CC[C@@]23CCCN2C(=O)CCC[C@@H]13 | -2 | -7 | -2 | 6 | -6 | 2 | · | ·
CC(C)C[C@H](NC(=O)c1nc[nH]c1C(=O)N[C@@H](CCCCNC(=O)OC(C)(C)C)C(=O)OC(C)(C)C)C(=O)OC(C)(C)C | -3 | 12 | 1 | -5 | 0 | 0 | · | ·
COc1ccc(C(=O)O/N=C(\N)Cc2ccc([N+](=O)[O-])cc2)c(OC)c1 | -9 | -6 | 10* | 4 | -6 | -9 | -51 | -46
CC(C)N(CCO)C(=O)CCc1nnc(Cc2cccc(C(F)(F)F)c2)o1 | -2 | -2 | 9.7* | -5 | -1 | -3 | -1 | 1
CC(C)=CCC[C@@]1(C(=O)O)[C@H]2CC=C(CO)[C@@H]1CC/C(C)=C/CC/C(C)=C/C2 | 0 | -2 | 6 | 5 | -1 | 1 | · | ·
COC(=O)NCc1ccc(Cl)c(Cl)c1 | 2 | -5 | 12* | 0 | 4 | -5 | -7 | -3
CN(Cc1ccc(F)cc1)C(=O)c1ccc(NS(=O)(=O)c2ccc3[nH]c(=O)[nH]c3c2)cc1 | 0 | -4 | 0 | 8 | -2 | 2 | · | ·
Cc1cccn2cc(CNC(=O)c3ccco3)nc12 | 11* | 10 | 6 | 1 | 5 | -1 | -8 | 0
c1ccc2cc(Cn3ccc4ccc(-c5ccc6ccn(Cc7ccc8ccccc8c7)c6c5)cc43)ccc2c1 | -80 | -21 | -61 | 9 | -13 | 6 | · | ·
O=C(Cc1ccccc1)NCCCN1CCN(CCCNC(=O)Cc2ccccc2)CC1 | 5 | 10 | 11* | -4 | 2 | -4 | -5 | -3
CCCOc1ccc(CC(=O)NCCc2ccccc2)cc1OC | -1 | 4 | 12* | 0 | 4 | 0 | 0 | 4
CC(=O)Nc1ccc(Sc2ccc([N+](=O)[O-])o2)cc1 | 4 | 4 | 10* | -5 | 2 | -7 | 5 | -6
COC(=O)C1=C(C)N(Cc2ccc(C(F)(F)F)cc2)C(=NCc2ccccc2)NC1c1cccc(F)c1 (centres undefined) | 7 | 11 | 6 | 3 | 8 | 1 | · | ·
COc1cccc(C(=O)NNC(=O)CCN2CCN(c3ccccc3)CC2)c1 | 13* | -8 | 6 | -3 | 5 | 0 | -2 | 4
Cc1nc([N+](=O)[O-])c(Sc2nc3ccc([N+](=O)[O-])cc3[nH]2)n1Cc1ccccc1 | 6 | 10 | 12* | -6 | 7 | -4 | 3 | -1

Bioassay records: PubChem BioAssay, The Scripps Research Institute Molecular Screening Center
